Assay results reported in ChEMBL document CHEMBL1132593, “Structure-activity relationships of pyrazole derivatives as cannabinoid receptor antagonists” (J Med Chem, 1999).

Experiments:
[1] = system: Cannabinoid receptor CB1 (Rattus norvegicus) and CB2 (Mus musculus); test: Ratio of the binding affinities against rat CB1 to that of mouse CB2; activity value is 1:2.7
Cannabinoid receptor 1 = Cannabinoid receptor 1 (Rattus norvegicus, UniProt P20272); test: Binding affinity against Cannabinoid receptor 1 in rat forebrain
Mus musculus [2] = species on record: Mus musculus; test: Dissociation constant [1000(nM)] in mouse isolated vas deferens using the cannabinoid receptor agonist.; assay type: functional, organism-based
Method in brief: (§1)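 Mouse isolated vas deferens. Antagonist tested at the stated concentration against WIN55,212-2 inhibition of electrically evoked contractions. Drugs dispersed in saline with two parts Tween 80 by weight, with Tween 80 as the reference. Dose ratio (95% confidence limits) from a symmetrical 2+2 dose parallel line assay. Kd from (x−1) = B/Kd.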

Cannabinoid receptor 2 = Cannabinoid receptor 2 (Mus musculus, UniProt P47936); test: Binding affinity against Cannabinoid receptor 2 in mouse spleen; assay type: tissue-based
Method in brief: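 Membranes from frozen mouse spleen (CB2), about 50 μg, prepared in silanized tubes. Incubated 1 h at 30 °C in TME with 0.1% fatty-acid-free BSA, 0.8 nM [3H]2 and varying ligand concentrations. Filtration, four ice-cold washes with buffer containing 0.5% BSA, then scintillation counting. Nonspecific binding defined with 100 nM 2. Three independent experiments in duplicate, normalized to specific binding; 95% confidence limits.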

Cavia porcellus [3] = species on record: Cavia porcellus; test: Dissociation constant [100(nM)] in myenteric plexus-longitudinal muscle of guinea pig small intestine using the cannabinoid receptor agonist.; assay type: functional, organism-based
Method in brief: (§2)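 Guinea pig small intestine myenteric plexus-longitudinal muscle. Antagonist tested at the stated concentration against WIN55,212-2 inhibition of electrically evoked contractions. Drugs mixed with two parts Tween 80 by weight and dispersed in saline; Tween 80 served as the reference. Dose ratio from a symmetrical (2+2) dose parallel line assay on the steepest part of the curve. Kd = B/(x−1).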

Mus musculus [4] = species on record: Mus musculus; test: Dissociation constant [31.6(nM)] in mouse isolated vas deferens using the cannabinoid receptor agonist.; assay type: functional, organism-based
Method in brief: as §1

[5] = molecular target: T1, Cannabinoid receptor (Homo sapiens) (UniProt P34972+P21554); test: Ratio of the binding affinities against rat CB1 to that of mouse CB2; activity value is 1:85; assay type: protein assay
Mus musculus [6] = species on record: Mus musculus; test: Dissociation constant [316(nM)] in mouse isolated vas deferens using the cannabinoid receptor agonist.; assay type: functional, organism-based
Method in brief: as §1

[7] = system: Cannabinoid receptor CB1 (Rattus norvegicus) and CB2 (Mus musculus); test: Ratio of the binding affinities against rat CB1 to that of mouse CB2; activity value is 1:37
Cavia porcellus [8] = species on record: Cavia porcellus; test: Dissociation constant [1000(nM)] in myenteric plexus-longitudinal muscle of guinea pig small intestine using the cannabinoid receptor agonist.; assay type: functional, organism-based
Method in brief: as §2

[9] = molecular target: T1, Cannabinoid receptor (Homo sapiens); test: Ratio of the binding affinities against rat CB1 to that of mouse CB2; activity value is 1:17; assay type: protein assay
[10] = molecular target: T1, Cannabinoid receptor (Homo sapiens); test: Ratio of the binding affinities against rat CB1 to that of mouse CB2; activity value is 1:7.2; assay type: protein assay

Chain of Cannabinoid receptor 1 (P20272 whole entry): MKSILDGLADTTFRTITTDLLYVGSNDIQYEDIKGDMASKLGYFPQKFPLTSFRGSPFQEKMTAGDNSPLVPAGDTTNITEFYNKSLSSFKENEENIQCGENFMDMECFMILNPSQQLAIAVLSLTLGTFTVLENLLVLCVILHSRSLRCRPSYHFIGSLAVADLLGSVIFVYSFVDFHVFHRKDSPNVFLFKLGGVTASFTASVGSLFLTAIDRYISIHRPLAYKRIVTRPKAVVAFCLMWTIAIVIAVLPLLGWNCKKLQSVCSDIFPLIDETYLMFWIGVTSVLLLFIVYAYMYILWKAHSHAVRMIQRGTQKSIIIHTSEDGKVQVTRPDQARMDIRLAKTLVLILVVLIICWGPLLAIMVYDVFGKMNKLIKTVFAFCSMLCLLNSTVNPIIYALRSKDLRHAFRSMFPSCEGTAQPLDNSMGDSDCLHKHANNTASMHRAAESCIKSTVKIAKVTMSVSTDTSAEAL
Chain of Cannabinoid receptor 2 (P47936 whole entry): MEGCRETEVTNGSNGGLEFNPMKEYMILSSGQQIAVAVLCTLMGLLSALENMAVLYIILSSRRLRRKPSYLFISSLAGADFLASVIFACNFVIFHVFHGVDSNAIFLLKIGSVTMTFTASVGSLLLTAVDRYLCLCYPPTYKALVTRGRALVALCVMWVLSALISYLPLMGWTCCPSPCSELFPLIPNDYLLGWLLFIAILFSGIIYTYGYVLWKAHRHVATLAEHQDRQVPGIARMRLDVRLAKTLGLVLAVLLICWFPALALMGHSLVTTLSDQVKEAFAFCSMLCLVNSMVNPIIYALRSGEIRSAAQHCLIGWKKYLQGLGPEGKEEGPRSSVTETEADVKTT
T1 sequence (P21554 whole entry, looked up): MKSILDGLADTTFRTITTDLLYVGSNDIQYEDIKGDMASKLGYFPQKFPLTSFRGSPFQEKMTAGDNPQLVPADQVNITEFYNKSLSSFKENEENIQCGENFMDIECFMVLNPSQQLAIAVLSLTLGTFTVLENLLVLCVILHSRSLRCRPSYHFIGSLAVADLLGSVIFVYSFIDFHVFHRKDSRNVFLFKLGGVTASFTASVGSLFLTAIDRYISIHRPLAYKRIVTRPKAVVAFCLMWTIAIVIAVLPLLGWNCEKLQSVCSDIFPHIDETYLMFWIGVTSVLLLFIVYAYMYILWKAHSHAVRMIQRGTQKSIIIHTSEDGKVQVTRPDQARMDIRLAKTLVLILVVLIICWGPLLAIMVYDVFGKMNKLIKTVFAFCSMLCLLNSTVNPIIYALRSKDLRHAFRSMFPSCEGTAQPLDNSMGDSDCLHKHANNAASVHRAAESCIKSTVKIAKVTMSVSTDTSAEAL
T1 sequence (P34972 whole entry, looked up): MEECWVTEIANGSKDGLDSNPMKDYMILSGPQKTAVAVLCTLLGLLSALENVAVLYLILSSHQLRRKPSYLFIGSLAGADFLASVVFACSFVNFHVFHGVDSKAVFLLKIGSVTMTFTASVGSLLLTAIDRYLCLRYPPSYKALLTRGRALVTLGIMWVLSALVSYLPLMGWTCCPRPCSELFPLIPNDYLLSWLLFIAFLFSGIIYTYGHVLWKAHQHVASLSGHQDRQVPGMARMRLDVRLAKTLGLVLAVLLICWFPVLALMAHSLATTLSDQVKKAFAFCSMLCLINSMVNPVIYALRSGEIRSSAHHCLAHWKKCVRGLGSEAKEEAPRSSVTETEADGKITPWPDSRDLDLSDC

SMILES: Cc1c(C(=O)NN2CCCCC2)nn(-c2ccc(Cl)cc2Cl)c1-c1ccccc1N
- Ratio [1]: 2.7
- Ki (Cannabinoid receptor 1): 346 nM
- Kd (Mus musculus [2]): 118 nM
- Ki (Cannabinoid receptor 2): 931 nM
- Kd (Cavia porcellus [3]): 11.2 nM

SMILES: Cc1c(C(=O)NN2CCCCC2)nn(-c2ccc(Cl)cc2Cl)c1-c1ccc(I)cc1
- Kd (Mus musculus [4]): 0.5 nM
- Kd (Cavia porcellus [3]): 0.22 nM

SMILES: Cc1c(C(=O)NN2CCCCC2)nn(-c2ccc(Cl)cc2Cl)c1-c1ccc(Br)cc1
- Ki (Cannabinoid receptor 1): 16.8 nM
- Kd (Mus musculus [4]): 2.64 nM
- Ratio [5]: 85
- Ki (Cannabinoid receptor 2): 1430 nM
- Kd (Cavia porcellus [3]): 0.32 nM

SMILES: Cc1c(C(=O)NN2CCCCC2)nn(-c2ccc(Cl)cc2Cl)c1-c1ccc(N)cc1
- Ki (Cannabinoid receptor 1): 81.5 nM
- Ki (Cannabinoid receptor 2): 958 nM
- Kd (Mus musculus [6]): 42.6 nM
- Kd (Cavia porcellus [3]): 2.63 nM

SMILES: Cc1c(C(=O)N2CCCCC2)nn(-c2ccc(Cl)cc2Cl)c1-c1ccc(Br)cc1
- Ratio [7]: 37
- Ki (Cannabinoid receptor 1): 125 nM
- Kd (Mus musculus [2]): 172 nM
- Ki (Cannabinoid receptor 2): 4580 nM
- Kd (Cavia porcellus [8]): 4.72 nM

SMILES: Cc1c(C(=O)NN2CCOCC2)nn(-c2ccc(Cl)cc2Cl)c1-c1ccc(Br)cc1
- Ki (Cannabinoid receptor 1): 53.9 nM
- Ki (Cannabinoid receptor 2): 2450 nM

SMILES: Cc1c(C(=O)NCCO)nn(-c2ccc(Cl)cc2Cl)c1-c1ccc(Br)cc1
- Ki (Cannabinoid receptor 1): 1120 nM
- Ki (Cannabinoid receptor 2): 19000 nM

SMILES: CCc1c(C)c(C(=O)NN2CCCCC2)nn1-c1ccc(Cl)cc1Cl
- Ki (Cannabinoid receptor 1): 183 nM
- Ki (Cannabinoid receptor 2): 744 nM

SMILES: Cc1c(C(=O)Nc2ccccc2)nn(-c2ccc(Cl)cc2Cl)c1-c1ccc(Br)cc1
- Ki (Cannabinoid receptor 1): 31.1 nM
- Ratio [9]: 217
- Ki (Cannabinoid receptor 2): 6750 nM

SMILES: Cc1c(C(=O)N(C)C2CCCCC2)nn(-c2ccc(Cl)cc2Cl)c1-c1ccc(Br)cc1
- Ki (Cannabinoid receptor 1): 76.7 nM
- Ki (Cannabinoid receptor 2): 1260 nM

SMILES: Cc1c(C(=O)NN2CCCCC2)nn(-c2ccc(Cl)cc2Cl)c1-c1ccccc1[N+](=O)[O-]
- Ratio [1]: 2.7
- Ki (Cannabinoid receptor 1): 255 nM
- Ki (Cannabinoid receptor 2): 691 nM
- Kd (Mus musculus [6]): 25.4 nM
- Kd (Cavia porcellus [8]): 5.96 nM

SMILES: Cc1c(C(=O)NC2CCCCC2)nn(-c2ccc(Cl)cc2Cl)c1-c1ccc(Br)cc1
- Ki (Cannabinoid receptor 1): 11.7 nM
- Ki (Cannabinoid receptor 2): 1010 nM
- Ratio [10]: 87

SMILES: Cc1c(C(=O)NN2CCCCC2)nn(-c2ccc(Cl)cc2Cl)c1-c1ccc([N+](=O)[O-])cc1
- Ki (Cannabinoid receptor 1): 57.5 nM
- Ki (Cannabinoid receptor 2): 252 nM
- Kd (Mus musculus [6]): 5.31 nM
- Kd (Cavia porcellus [8]): 2.9 nM

SMILES: Cc1c(C(=O)NN2CCCCC2)nn(-c2ccc(Cl)cc2Cl)c1-c1ccc(Cl)cc1 [RIMONABANT]
- Kd (Mus musculus [4]): 1.98 nM
- Kd (Cavia porcellus [3]): 0.25 nM

SMILES: Cc1c(C(=O)NN2CCCCC2)nn(-c2ccc(Cl)cc2)c1-c1ccc(Cl)cc1
- Ki (Cannabinoid receptor 2): 836 nM

SMILES: Cc1c(C(=O)N2CCN(C)CC2)nn(-c2ccc(Cl)cc2Cl)c1-c1ccc(Br)cc1
- Ki (Cannabinoid receptor 1): 326 nM
- Kd (Mus musculus [2]): 325 nM
- Ki (Cannabinoid receptor 2): 2340 nM
- Kd (Cavia porcellus [8]): 12.3 nM

SMILES: Cc1c(C(=O)NN2CCCCCC2)nn(-c2ccc(Cl)cc2Cl)c1-c1ccc(Br)cc1
- Ki (Cannabinoid receptor 1): 7.85 nM
- Ratio [5]: 28
- Ki (Cannabinoid receptor 2): 215 nM
- Kd (Mus musculus [6]): 6.8 nM
- Kd (Cavia porcellus [8]): 0.38 nM

SMILES: Cc1c(C(=O)NN2CCCCC2)nn(-c2ccc(Cl)cc2Cl)c1-c1ccccc1
- Ki (Cannabinoid receptor 2): 217 nM
- Kd (Mus musculus [6]): 28 nM
- Kd (Cavia porcellus [8]): 7 nM

SMILES: Cc1c(C(=O)NN2CCCCC2)nn(-c2ccc(Cl)cc2Cl)c1-c1ccccc1I
- Ki (Cannabinoid receptor 1): 53.8 nM
- Kd (Mus musculus [4]): 7.83 nM
- Ki (Cannabinoid receptor 2): 577 nM
- Kd (Cavia porcellus [8]): 5.87 nM
